Series [1] can be described thus: Stability of analytes in rat plasma QC samples and postpreparative stability. It is filed as in vitro ADME. The following applies: for Stability in rat plasma, recovered percentage: QC samples (0.1, 0.5, and 5.0 μg/mL); for Postpreparative stability: prepared samples, 24 h storage at 4°C. A digest of the protocol: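 Drug-free rat plasma was spiked to give QC samples at 0.1, 0.5 and 5.0 μg/mL. Samples were stored at room temperature or -20°C. For postpreparative stability, extracted samples were held at 4°C. Samples were extracted with acetonitrile plus isoliquiritin IS and quantified by C18 water/acetonitrile gradient HPLC-UV at 330 nm. Results are given as percent recovered.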

The conditions of series [2]: ref Park et al., 21, cited from earlier work.
Setting [3] is: 12 h storage at room temperature.

As for `CC1(C)Oc2cc3oc(=O)ccc3cc2C[C@@H]1O` [Decursinol, decursinol], the “Stability in rat plasma, recovered percentage” value in series [1] (4-weeks storage at -20°C) was determined as 100.9 ± 5.9%; in series [1] (setting [3]), 89.9 ± 10.6%. For the same molecule, the Postpreparative stability in series [1] is 97.8 ± 5.4%.
As to `CC(C)=CC(=O)O[C@H]1Cc2cc3ccc(=O)oc3cc2OC1(C)C` [decursin], the “Plasma level after intravenous administration” value in series [2] (intravenous administration of decursin) was “rapidly decreased”. The Hepatic first-pass metabolism entry in series [2] is reported as “extensive hepatic first-pass metabolism”.
As to `CC(C)(O[C@@H]1O[C@H](CO)[C@@H](O)[C@H](O)[C@H]1O)[C@H]1Cc2cc3ccc(=O)oc3cc2O1` [Nodakenin, nodakenin], the results for the “Stability in rat plasma, recovered percentage” value in series [1] (4-weeks storage at -20°C) and in series [1] (setting [3]) were 99.0 ± 4.4% and 97.8 ± 7.1%, respectively. The molecule also displayed a Postpreparative stability in series [1] of 100.5 ± 6.1%.
